Some results are limits rather than exact numbers.

The record followed here is ChEMBL document CHEMBL4007461, “Synthesis, Antiviral Potency, in Vitro ADMET, and X-ray Structure of Potent CD4 Mimics as Entry Inhibitors That Target the Phe43 Cavity of HIV-1 gp120” (J Med Chem, 2017).

A short description of data set [1]: Cytotoxicity against human TZM-bl cells incubated for 3 days by XTT assay. The note with it: TZM-bl cells. It counts as cell-based. The method, boiled down:
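TZM-bl cells, 1 x 10^4/well, cultured overnight at 37 °C. Compounds added at graded concentrations for three days.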
For orientation: Formazan colour is commonly taken as a measure of viable cells.

The subject of data set [2] is Human immunodeficiency virus 1. Nature of the data set: Antiviral activity against X4 tropic HIV1 HXB2 infected in human TZM-bl cells pretreated with virus for 30 mins followed by 3 days incubation with cells by luciferase reporter gene based single cycle infection assay. It counts as functional, cell-based. The method, boiled down: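 TZM-bl cells (1 x 10^4/well) were cultured overnight at 37 °C. HXB2-Env pseudovirus was preincubated 30 min with graded compound concentrations, then added to the cells for 3 days. Cells were washed and lysed, and luciferase was read. IC50 came from percent inhibition.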
For orientation: Reporter assays use an easily measured gene product as a stand-in for the process of interest.

In data set [3] the test system is Human immunodeficiency virus 1. Put plainly: Antiviral activity against HIV1 3B infected in human MT2 cells assessed as inhibition of p24 antigen production pretreated with virus for 30 mins followed by 4 days incubation with cells by sandwich ELISA based multicycle infection assay. The class given is functional, cell-based. In outline: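 MT-2 cells were infected with HIV-1 IIIB at 100 TCID50 and preincubated 30 min with graded compound concentrations. Medium was replaced next day. Supernatants were collected 4 days post-infection, lysed with equal volume 5% Triton X-100, and p24 was measured by sandwich ELISA. IC50 came from percent inhibition of p24.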
For orientation: ELISA stands for enzyme-linked immunosorbent assay.

Data set [4] in a line: Cytotoxicity against human MT2 cells incubated for 4 days by XTT assay. The class given is cell-based. Conditions: MT2 cells. The method, boiled down:
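Run alongside the MT-2 multicycle infection assay. Compound at graded concentrations mixed with an equal volume of MT-2 cells (10^5 cells/ml). Medium replaced next day and culture continued four days.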

Setting [5] is: Human immunodeficiency virus 1, 3B, MT2.
[6] abbreviates: Human immunodeficiency virus 1, HXB2, TZM-bl.

For orientation: CC50 means the concentration giving 50% cytotoxicity. Low readings indicate greater toxicity to the cells, high ones lower toxicity to the cells. For orientation: IC50 means the point on the concentration scale where inhibition reaches its midpoint. Turning to `CNCCC(NC(=O)c1ccc(-c2ccc(F)c(Cl)c2)[nH]1)c1nc(C)c(CO)s1` (stereo in doubt; 65A), in data set [1], the midpoint of cytotoxicity, the CC50 at 72 h, lay at 22 µM. In addition, the figures for the IC50 in data set [2] and in data set [3] (setting [5]) were 1.5 µM and 3.9 µM, respectively. In addition, in data set [4], it took 22.6 µM to reach half-maximal cytotoxicity (CC50 at 96 h).

Compound `Cc1cc(-c2ccc(C(=O)NC(CCN)c3nc(C)c(CO)s3)[nH]2)ccc1F` (stereo in doubt; 63A) yielded a CC50 at 72 h in data set [1] of 33 µM. The IC50 in data set [2] (setting [6]) is 5.7 µM; in data set [3] (setting [5]) it was 1.8 µM. Also, the CC50 at 96 h in data set [4] came to 35.8 µM.

Turning to `Cc1nc(C(CN(C)C)NC(=O)c2ccc(-c3ccc(Cl)c(F)c3)[nH]2)sc1CO` (stereo in doubt; 45B), the IC50 in data set [2] was 19 µM; in data set [3], 19.2 µM.

The compound `Cc1nc(C(CCN(C)C)NC(=O)c2ccc(-c3cccc(Cl)c3)[nH]2)sc1CO` (stereo in doubt; 67A) registered a CC50 at 72 h in data set [1] of 29.4 µM. Further, the IC50 in data set [2] (setting [6]) turned out to be 10.4 µM; in data set [3] (setting [5]), 13.8 µM. Moreover, in data set [4], the midpoint of cytotoxicity, the CC50 at 96 h, lay at 26 µM.

`Cc1nc(C(CCN)NC(=O)c2ccc(-c3ccc(F)c(Cl)c3)[nH]2)sc1CO` (stereo in doubt; 62A) yielded a CC50 at 72 h in data set [1] of 25.5 µM. For the same compound, the IC50 in data set [2] (setting [6]) was 6.6 µM; in data set [3] (setting [5]), 7.8 µM. Further, half-maximal cytotoxicity in data set [4] (CC50 at 96 h) was put at 25.1 µM.

In data set [1], `CNCC(NC(=O)c1ccc(-c2ccc(Cl)c(F)c2)[nH]1)c1ncc(CO)s1` (stereo in doubt; 86A) gave a CC50 at 72 h of 17.4 µM. In addition, the results for the IC50 in data set [2] (setting [6]) and in data set [3] (setting [5]) were 1.4 µM and 3.9 µM, respectively. This compound returned a CC50 at 96 h in data set [4] of 18.4 µM.

`Cc1ccc(-c2ccc(C(=O)NC(CN(C)C)c3nc(C)c(CO)s3)[nH]2)cc1F` (stereo not drawn) came in with a CC50 at 72 h in data set [1] of over 40 µM. Also, the IC50 in data set [2] (setting [6]) is over 40 µM; in data set [3] (setting [5]) it was over 20 µM. The compound also registered a CC50 at 96 h in data set [4] of over 40 µM.

For the compound `Cc1nc(C(CN(C)C)NC(=O)c2ccc(-c3ccc(Cl)cc3)[nH]2)sc1CO` (stereo not drawn), the half-maximal cytotoxic concentration (CC50) at 72 h in data set [1] is over 40 µM. Also, the IC50 in data set [2] (setting [6]) and in data set [3] (setting [5]) was over 40 µM throughout. Moreover, in data set [4], the CC50 at 96 h is over 40 µM.

Compound `NCC(NC(=O)c1ccc(-c2ccc(Cl)cc2)[nH]1)c1ncc(CO)s1` (stereo in doubt; 81A) returned a CC50 at 72 h in data set [1] of 38 µM. For the same compound, the values for the IC50 in data set [2] (setting [6]) and in data set [3] (setting [5]) were 1.3 µM and 1.4 µM, respectively. In data set [4], this compound returned a CC50 at 96 h of 35.6 µM.

Take `Cc1nc(C(CN)NC(=O)c2ncc(-c3ccc(Cl)cc3)[nH]2)sc1CO` (stereo in doubt; 30B): in data set [2], the IC50 was 35 µM.

`Cc1nc(C(CN)NC(=O)c2ncc(-c3ccc(Cl)cc3)[nH]2)sc1CO` (stereo in doubt; 30A): the half-maximal cytotoxic concentration (CC50) at 72 h in data set [1] is over 51 µM. Further, the IC50 in data set [2] (setting [6]) is 51 µM; in data set [3] (setting [5]), over 26 µM. In data set [4], this compound registered a CC50 at 96 h of over 51 µM.

Turning to `CNCC(NC(=O)c1ccc(-c2cc(F)c(Cl)c(F)c2)[nH]1)c1ncc(CO)s1` (stereo in doubt; 88A), the CC50 at 72 h in data set [1] was 10.4 µM. Moreover, the IC50 in data set [2] (setting [6]) and in data set [3] (setting [5]) was 0.36 µM each time. In data set [4], this compound gave a CC50 at 96 h of 14 µM.

In turn, `NCC(NC(=O)c1ccc(-c2ccc(Cl)c(F)c2)[nH]1)c1ncc(CO)s1` (stereo in doubt; 82A) registered a CC50 at 72 h in data set [1] of 37.4 µM. Besides, the IC50 in data set [2] (setting [6]) was 1.1 µM; in data set [3] (setting [5]), 0.94 µM. Also, the CC50 at 96 h in data set [4] stood at 32 µM.

Take `CNCC(NC(=O)c1ccc(-c2ccc(Cl)cc2)[nH]1)c1nc(C)c(CO)s1` (stereo in doubt; 41A): half-maximal cytotoxicity in data set [1] (CC50 at 72 h) was put at 28.4 µM. Also, the IC50 in data set [3] (setting [5]) amounted to 5.5 µM. Also, the midpoint of cytotoxicity in data set [4], the CC50 at 96 h, lay at 27.2 µM.

Regarding `Cc1nc(C(CN)NC(=O)c2ccc(-c3ccc(Cl)cc3)n2C)sc1CO` (stereo in doubt; 26A), half-maximal cytotoxicity in data set [1] (CC50 at 72 h) was put at 36.7 µM. Besides, the results for the IC50 in data set [2] (setting [6]) and in data set [3] (setting [5]) were 25.8 µM and over 25 µM, respectively. This compound also came in with a CC50 at 96 h in data set [4] of 26.6 µM.

On to `CNCC(NC(=O)c1ccc(-c2ccc(C)c(F)c2)[nH]1)c1ncc(CO)s1` (stereo in doubt; 87A), for which half-maximal cytotoxicity in data set [1] (CC50 at 72 h) was put at 22.3 µM. Also, the IC50 in data set [2] (setting [6]) was found to be 2 µM; in data set [3], 4.4 µM. In data set [4], this compound had a CC50 at 96 h of 26.6 µM.

On to `CNCCC(NC(=O)c1ccc(-c2ccc(F)c(C)c2)[nH]1)c1nc(C)c(CO)s1` (stereo in doubt; 66A), for which the CC50 at 72 h in data set [1] was found to be 38.9 µM. The IC50 in data set [2] (setting [6]) and in data set [3] (setting [5]) was 4.1 µM each time. This compound yielded a CC50 at 96 h in data set [4] of 25.9 µM.

`COc1cc(C(=O)NC(CN)c2nc(C)c(CO)s2)[nH]c1-c1ccc(Cl)cc1` (stereo in doubt; 29A) gave a CC50 at 72 h in data set [1] of 25.4 µM. Moreover, the IC50 in data set [2] (setting [6]) was 22.2 µM; in data set [3] (setting [5]) it was over 24 µM. For the same compound, in data set [4], the CC50 at 96 h was 25 µM.

In the case of `Cc1nc(C(CN)NC(=O)c2ccc(-c3ccc(F)c(F)c3)[nH]2)sc1CO` (stereo in doubt; 25A), the midpoint of cytotoxicity in data set [1], the CC50 at 72 h, lay at 57.3 µM. In addition, the IC50 in data set [2] (setting [6]) amounted to 3.4 µM; in data set [3] (setting [5]), 6 µM. In data set [4], this compound yielded a CC50 at 96 h of 61.2 µM.

In turn, `Cc1cc(-c2ccc(Cl)cc2)[nH]c1C(=O)NC(CN)c1nc(C)c(CO)s1` (stereo in doubt; 27A) showed a CC50 at 72 h in data set [1] of 26.4 µM. In addition, the IC50 in data set [2] (setting [6]) is 1.1 µM; in data set [3] (setting [5]), 3.9 µM. The CC50 at 96 h in data set [4] was determined as 20.2 µM.

In data set [1], `Cc1nc(C(CCN(C)C)NC(=O)c2ccc(-c3ccc(F)c(Cl)c3)[nH]2)sc1CO` (stereo in doubt; 68A) showed a CC50 at 72 h of 21.3 µM. The IC50 stood at 1.5 µM in data set [2] (setting [6]) and 3.7 µM in data set [3] (setting [5]). The same compound displayed a CC50 at 96 h in data set [4] of 19.1 µM.

For the compound `CNCC(NC(=O)c1ccc(-c2ccc(C)c(F)c2)[nH]1)c1nc(C)c(CO)s1` (stereo in doubt; 43A), the CC50 at 72 h in data set [1] was 33.5 µM. In addition, the IC50 in data set [3] (setting [5]) is 1.1 µM. The CC50 at 96 h in data set [4] was determined as 34.4 µM.

Turning to `CNCC(NC(=O)c1ccc(-c2ccc(Cl)c(F)c2)[nH]1)c1nc(C)c(CO)s1` (stereo in doubt; 42A), in data set [1], the 50% cytotoxic concentration (CC50) at 72 h came to 20.6 µM. In addition, the IC50 came to 1.6 µM in data set [2] (setting [6]) and 2.4 µM in data set [3] (setting [5]). Also, the CC50 at 96 h in data set [4] came to 21.7 µM.

The compound `COc1ccc(-c2ccc(C(=O)NC(CN)c3ncc(CO)s3)[nH]2)cc1OC` (stereo not drawn) yielded a CC50 at 72 h in data set [1] of over 50 µM. For the same compound, the IC50 in data set [2] (setting [6]) and in data set [3] (setting [5]) was over 50 µM in each case. Also, the CC50 at 96 h in data set [4] was over 50 µM.

In data set [1], `Cc1nc(C(CN)NC(=O)c2cnc(-c3ccc(Cl)cc3)[nH]2)sc1CO` (stereo not drawn) had a CC50 at 72 h of over 51 µM. Also, the IC50 was over 51 µM in data set [2] (setting [6]) and over 26 µM in data set [3] (setting [5]). Besides, in data set [4], the CC50 at 96 h is over 51 µM.

Turning to `CNCCC(NC(=O)c1ccc(-c2cccc(Cl)c2)[nH]1)c1nc(C)c(CO)s1` (stereo in doubt; 64A), the CC50 at 72 h in data set [1] stood at 23 µM. The IC50 in data set [2] (setting [6]) was 6.3 µM; in data set [3] (setting [5]) it was 7.8 µM. Also, the CC50 at 96 h in data set [4] turned out to be 25.1 µM.

Regarding `Cc1nc(C(CN(C)C)NC(=O)c2ccc(-c3ccc(Cl)c(F)c3)[nH]2)sc1CO` (stereo in doubt; 45A), the CC50 at 72 h in data set [1] is over 40 µM. Further, the IC50 in data set [2] (setting [6]) was 16.7 µM; in data set [3] (setting [5]), over 20 µM. In data set [4], this compound returned a CC50 at 96 h of over 40 µM.

As to `Cc1cc(-c2ccc(C(=O)NC(CCN(C)C)c3nc(C)c(CO)s3)[nH]2)ccc1F` (stereo in doubt; 69A), the CC50 at 72 h in data set [1] came out at 23.7 µM. The IC50 in data set [2] came out at 1.9 µM; in data set [3] (setting [5]), 2.1 µM. This compound showed a CC50 at 96 h in data set [4] of 25.1 µM.

Turning to `Cc1ccc(-c2ccc(C(=O)NC(CN)c3ncc(CO)s3)[nH]2)cc1F` (stereo in doubt; 83A), in data set [1], half-maximal cytotoxicity (CC50 at 72 h) was put at 39.2 µM. Besides, in data set [3], the IC50 was found to be 1.6 µM. The compound further had a CC50 at 96 h in data set [4] of 35.2 µM.
